Values after ≈ are worked out from the molar mass of the structure shown. Where a name gives a salt, the structure may show the parent alone. Active and inactive are the calls of the source. The calls are words filed in the database; no cut-off is given here.
Assays:
[1] = system: Candida albicans; experiment: Antifungal activity against Candida albicans ATCC 10231 at pH 5.6 after 20 h in absence of 10% beef serum; settings: ATCC 10231, 20 h
[2] = system: Trichophyton mentagrophytes; experiment: Antifungal activity against Trichophyton mentagrophytes ATCC 9129 at pH 5.6 after 5 days in absence of 10% beef serum; type: functional; settings: Trichophyton mentagrophytes, ATCC 9129, 120 h; read-out: MIC
Procedure, shortened: (§1)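 Agar-dilution MIC in Sabouraud dextrose agar at pH 5.6 or 7.0, with or without 10% beef serum. Plates were incubated at 28 °C for 5 days. MIC is the lowest concentration (µg/mL) giving 100% inhibition. Steps were 1 µg/mL up to 10, 2 µg/mL from 10–20, and 10 µg/mL from 20–100; 100 µg/mL was the top level, and no inhibition there is scored as >100.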

[3] = system: Mucor mucedo; experiment: Antifungal activity against Mucor mucedo ATCC 7941 at pH 7 after 20 h in absence of 10% beef serum; settings: ATCC 7941, 20 h
[4] = system: Candida albicans; experiment: Antifungal activity against Candida albicans ATCC 10231 at pH 7 after 20 h in absence of 10% beef serum; settings: ATCC 10231, 20 h
[5] = system: Aspergillus niger; experiment: Antifungal activity against Aspergillus niger ATCC 1004 at <100 ug/ml at pH 7 after 5 days in presence of 10% beef serum; type: functional, organism-based
Procedure, shortened: as §1

[6] = system: Trichophyton mentagrophytes; experiment: Antifungal activity against Trichophyton mentagrophytes ATCC 9129 at pH 7 after 5 days in absence of 10% beef serum; type: functional; settings: Trichophyton mentagrophytes, ATCC 9129, 120 h; read-out: MIC
Procedure, shortened: as §1

[7] = system: Mucor mucedo; experiment: Antifungal activity against Mucor mucedo ATCC 7941 at pH 5.6 after 20 h in absence of 10% beef serum; settings: ATCC 7941, 20 h
[8] = system: Candida albicans; experiment: Antifungal activity against Candida albicans ATCC 10231 at pH 5.6 after 20 h in presence of 10% beef serum; settings: ATCC 10231, 20 h
[9] = system: Aspergillus niger; experiment: Antifungal activity against Aspergillus niger ATCC 1004 at <100 ug/ml at pH 5.6 after 5 days in absence of 10% beef serum; type: functional, organism-based
Procedure, shortened: as §1

[10] = system: Aspergillus niger; experiment: Antifungal activity against Aspergillus niger ATCC 1004 at <100 ug/ml at pH 5.6 after 5 days in presence of 10% beef serum; type: functional, organism-based
Procedure, shortened: as §1

[11] = system: Mucor mucedo; experiment: Antifungal activity against Mucor mucedo ATCC 7941 at pH 5.6 after 20 h in presence of 10% beef serum; settings: ATCC 7941, 20 h
[12] = system: Trichophyton mentagrophytes; experiment: Antifungal activity against Trichophyton mentagrophytes ATCC 9129 at pH 5.6 after 5 days in presence of 10% beef serum; type: functional; settings: Trichophyton mentagrophytes, ATCC 9129, 120 h; read-out: MIC
Procedure, shortened: as §1

[13] = system: Candida albicans; experiment: Antifungal activity against Candida albicans ATCC 10231 at pH 7 after 20 h in presence of 10% beef serum; settings: ATCC 10231, 20 h
[14] = system: Mucor mucedo; experiment: Antifungal activity against Mucor mucedo ATCC 7941 at pH 7 after 20 h in presence of 10% beef serum; settings: ATCC 7941, 20 h
[15] = system: Trichophyton mentagrophytes; experiment: Antifungal activity against Trichophyton mentagrophytes ATCC 9129 at pH 7 after 5 days in presence of 10% beef serum; type: functional; settings: Trichophyton mentagrophytes, ATCC 9129, 120 h; read-out: MIC
Procedure, shortened: as §1

[16] = system: Aspergillus niger; experiment: Antifungal activity against Aspergillus niger ATCC 1004 at <100 ug/ml at pH 7 after 5 days in absence of 10% beef serum; type: functional, organism-based
Procedure, shortened: as §1

[17] = system: Aspergillus niger; experiment: Antifungal activity against Aspergillus niger ATCC 1004 at pH 7 after 5 days in absence of 10% beef serum; type: functional; settings: Aspergillus niger, ATCC 1004, 120 h; read-out: MIC
Procedure, shortened: as §1

[18] = system: Aspergillus niger; experiment: Antifungal activity against Aspergillus niger ATCC 1004 at pH 7 after 5 days in presence of 10% beef serum; type: functional; settings: Aspergillus niger, ATCC 1004, 120 h; read-out: MIC
Procedure, shortened: as §1

[19] = system: Aspergillus niger; experiment: Antifungal activity against Aspergillus niger ATCC 1004 at pH 5.6 after 5 days in presence of 10% beef serum; type: functional; settings: Aspergillus niger, ATCC 1004, 120 h; read-out: MIC
Procedure, shortened: as §1

[20] = system: Aspergillus niger; experiment: Antifungal activity against Aspergillus niger ATCC 1004 at pH 5.6 after 5 days in absence of 10% beef serum; type: functional; settings: Aspergillus niger, ATCC 1004, 120 h; read-out: MIC
Procedure, shortened: as §1

[21] = system: Trichophyton mentagrophytes; experiment: Antifungal activity against Trichophyton mentagrophytes ATCC 9129 at <100 ug/ml at pH 7 after 5 days in presence of 10% beef serum; type: functional, organism-based
Procedure, shortened: as §1

[22] = system: Mucor mucedo; experiment: Antifungal activity against Mucor mucedo ATCC 7941 at <100 ug/ml at pH 5.6 after 20 h in presence of 10% beef serum
[23] = system: Candida albicans; experiment: Antifungal activity against Candida albicans ATCC 10231 at <100 ug/ml at pH 5.6 after 20 h in absence of 10% beef serum
[24] = system: Candida albicans; experiment: Antifungal activity against Candida albicans ATCC 10231 at <100 ug/ml at pH 5.6 after 20 h in presence of 10% beef serum
[25] = system: Candida albicans; experiment: Antifungal activity against Candida albicans ATCC 10231 at <100 ug/ml at pH 7 after 20 h in presence of 10% beef serum
[26] = system: Mucor mucedo; experiment: Antifungal activity against Mucor mucedo ATCC 7941 at <100 ug/ml at pH 5.6 after 20 h in absence of 10% beef serum
[27] = system: Candida albicans; experiment: Antifungal activity against Candida albicans ATCC 10231 at <100 ug/ml at pH 7 after 20 h in absence of 10% beef serum
[28] = system: Mucor mucedo; experiment: Antifungal activity against Mucor mucedo ATCC 7941 at <100 ug/ml at pH 7 after 20 h in absence of 10% beef serum
[29] = system: Mucor mucedo; experiment: Antifungal activity against Mucor mucedo ATCC 7941 at <100 ug/ml at pH 7 after 20 h in presence of 10% beef serum
[30] = system: Trichophyton mentagrophytes; experiment: Antifungal activity against Trichophyton mentagrophytes ATCC 9129 at <100 ug/ml at pH 5.6 after 5 days in presence of 10% beef serum; type: functional, organism-based
Procedure, shortened: as §1

MIC [1] [µg/mL]	MIC [2] [µg/mL]	MIC [3] [µg/mL]	MIC [4] [µg/mL]	MIC [6] [µg/mL]	MIC [7] [µg/mL]	MIC [8] [µg/mL]	MIC [11] [µg/mL]	MIC [12] [µg/mL]	MIC [13] [µg/mL]	MIC [14] [µg/mL]	MIC [15] [µg/mL]	MIC [17] [µg/mL]	MIC [18] [µg/mL]	MIC [19] [µg/mL]	MIC [20] [µg/mL]	SMILES	inhibition [5]	inhibition [9]	inhibition [10]	inhibition [16]	further results
90 (≈ 404 µM)	4 (≈ 17.9 µM)	40 (≈ 179 µM)	90 (≈ 404 µM)	7 (≈ 31.4 µM)	10 (≈ 44.8 µM)	80	40	5	90	40	14					COC(=O)/C=C(/Br)C(=O)OC	inactive	inactive	inactive	inactive	
3 (≈ 10 µM)	< 1	3 (≈ 10 µM)	4 (≈ 13.4 µM)	2 (≈ 6.69 µM)	< 1	5	14	5	14	14	14	40 (≈ 134 µM)	60	18	18 (≈ 60.2 µM)	CCCOC(=O)[C@@H](F)[C@@H](Br)C(=O)OCCC (relative stereo)					
4 (≈ 14.8 µM)	< 1	4 (≈ 14.8 µM)	7 (≈ 25.8 µM)	2 (≈ 7.38 µM)	2 (≈ 7.38 µM)	5	6	2	14	9	5	20 (≈ 73.8 µM)	30	20	18 (≈ 66.4 µM)	CCOC(=O)[C@H](F)[C@@H](Br)C(=O)OCC (relative stereo)					
	16 (≈ 62.4 µM)			50 (≈ 195 µM)												CCCCCOC(=O)/C=C/C(=O)OCCCCC	inactive	inactive	inactive	inactive	inhibition [21]: inactive; inhibition [22]: inactive; inhibition [23]: inactive; inhibition [24]: inactive; inhibition [25]: inactive; inhibition [26]: inactive; inhibition [27]: inactive; inhibition [28]: inactive; inhibition [29]: inactive; inhibition [30]: inactive
60	8	40	90	20	18	60	30	16	90	50	30					COC(=O)/C=C/C(=O)OC [DIMETHYL FUMARATE]	inactive	inactive	inactive	inactive	
< 1	< 1	< 1	< 1	< 1	< 1	< 1	< 1	< 1	< 1	< 1	< 1	< 1	< 1	< 1	< 1	C[C@@H]1[C@H](O)[C@@H](C)/C=C/C=C/C=C/C=C/C=C/C=C/C=C/[C@H](O[C@@H]2O[C@H](C)[C@@H](O)[C@H](N)[C@@H]2O)C[C@@H]2O[C@](O)(C[C@@H](O)C[C@@H](O)[C@H](O)CC[C@@H](O)C[C@@H](O)CC(=O)O[C@H]1C)C[C@H](O)[C@H]2C(=O)O [AMPHOTERICIN B]					
12 (≈ 53.8 µM)	< 1	5 (≈ 22.4 µM)	18 (≈ 80.7 µM)	3 (≈ 13.5 µM)	3 (≈ 13.5 µM)	14	4	3	20	14	9	18 (≈ 80.7 µM)	20	16	14 (≈ 62.8 µM)	COC(=O)/C=C(\Br)C(=O)OC					
4 (≈ 24.7 µM)	< 1	4 (≈ 24.7 µM)	20 (≈ 123 µM)	8 (≈ 49.3 µM)	< 1	6	2	4	40	6	40	60 (≈ 370 µM)		50	20 (≈ 123 µM)	COC(=O)/C=C(\F)C(=O)OC	inactive				
	3 (≈ 8.44 µM)			14 (≈ 39.4 µM)												CCCCCOC(=O)[C@@H](F)[C@@H](Br)C(=O)OCCCCC (relative stereo)	inactive	inactive	inactive	inactive	inhibition [21]: inactive; inhibition [22]: inactive; inhibition [23]: inactive; inhibition [24]: inactive; inhibition [25]: inactive; inhibition [26]: inactive; inhibition [27]: inactive; inhibition [28]: inactive; inhibition [29]: inactive; inhibition [30]: inactive
60 (≈ 348 µM)	7 (≈ 40.7 µM)	50 (≈ 290 µM)	90 (≈ 523 µM)	18 (≈ 105 µM)	40 (≈ 232 µM)	70	50	20		50	50					CCOC(=O)/C=C/C(=O)OCC	inactive	inactive	inactive	inactive	inhibition [25]: inactive
	12 (≈ 33.8 µM)			40 (≈ 113 µM)												CCCCCOC(=O)[C@H](F)[C@@H](Br)C(=O)OCCCCC (relative stereo)	inactive	inactive	inactive	inactive	inhibition [21]: inactive; inhibition [22]: inactive; inhibition [23]: inactive; inhibition [24]: inactive; inhibition [25]: inactive; inhibition [26]: inactive; inhibition [27]: inactive; inhibition [28]: inactive; inhibition [29]: inactive; inhibition [30]: inactive
< 1	< 1	< 1	< 1	3 (≈ 2.7 µM)	< 1	< 1	< 1	< 1	2	2	9	8 (≈ 7.21 µM)	10	5	2 (≈ 1.8 µM)	CC1/C=C/C=C/C=C/C=C/C=C/C=C/C=C/C(OC2O[C@H](C)[C@@H](O)[C@H](N)[C@@H]2O)CC(O)C(C(=O)O)C(O)CC(=O)CC(O)CC(O)CC(O)CC(=O)CCCC(=O)CC(=O)OC1C(C)CC(C)C(O)CC(=O)c1ccc(N)cc1 (some centres not stated)					

Source: ChEMBL document CHEMBL3244142, “Antifungal properties of 2-bromo-3-fluorosuccinic acid esters and related compounds” (1977)
